Laboratory results reported in the RNAGym collection of RNA variant scans (doi:10.1126/science.aae0568).
This sample holds only a part of the variants without activity.

B1: tRNA (parent)
chain: GUUCCGUUGGCGUAAUGGUAACGCGUCUCCCUCCUAAGGAGAAGACUGCGGGUUCGAGUCCCGUACGGAACG

Variants of: B1
Experiment: yeast fitness relative to wild type (ratio to wild type); higher = fitter; tRNA-Arg(CCU), competitive growth, 37 C, YPD
Procedure, shortened: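 A pool of Saccharomyces cerevisiae strains, each with a tRNA-Arg(CCU) gene variant at the native genomic locus, was competed in YPD at 37°C for 24 hours across six parallel replicates. The variants had been chemically synthesised at a 3% per-site mutation rate over 69 sites, and gene amplicons before and after competition were read by 100-nucleotide paired-end sequencing. Darwinian fitness relative to wild type rested on changes in genotype frequencies. Genotypes required ≥ 100 starting reads, and estimates < 0.5 were set to 0.5.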

Variant	yeast fitness
GUUUCGUUGGCGUAAUGGUAACGCGUCUUCCUCCUAAGCAGAAGACUGCGGGUUCGAGUCCCGUACGGAACG	0.536
GUUUCGUUGGCGUAAUGGUAACGCGUCUGCCUCCUAACGAGAAGACUGCGGGUUCGAGUCCCGUACGGAACG	0.621
GUUUCGUUGGCGUAAUGGUAACGCGUCUUGCUCCUAAGGAGAAGACUGCGGGUUCGAGUCCCGUACGGAACG	≤ 0.5
GUUUCGUUGGCGUAAUGGUAACGCGUCUCACUCCUGAGGAGAAGACUGCGGGUUCGAGUCCCGUACGGAACG	0.839
GUUUCGUUGGCGUAAUGGUAACGCGUCUCACUCCUAAGGAGAAGACUGCGGGUCCGAGUCCCGUACGGAACG	0.739
GUUUCGUUGGCGUAAUGGUAACGCGUCUCACUCCUAACGAGAAGACUGCGGGUUCGAGUCACGUACGGAACG	≤ 0.5
GUUUCGUUGGCGUAAUGGUAACGCGUCUCACUCCUAAGCAGAAGACUGCGGGUUCGAGUCCCGUACGGAACG	0.598
GUUUCGUUGGCGUAAUGGUAACGCGUCUCUCUCCUAAGGAGAAGACUGCGGGUUCGAGUCCCGUACGGUACG	0.736
GUUUCGUUGGCGUAAUGGUAACGCGUCUUCCUCCUAAGGAGAAGACUGCAGGUUCGAGUCCCAUACGGAACG	≤ 0.5
GUUUCGUUGGCGUAAUGGUAACGCGUCUCACUCCUAAGGAGAAGACUGUGGGUUCGAGUCCCGUACGGAACG	0.825
GUUUCGUUGGCGUAAUGGUAACGCGUCUUCCUCCUUAGGAGAAGACUGCGGGUUCGAGUCCCGUUCGGAACG	0.557
GUUUCGUUGGCGUAAUGGUAACGCGUCUUCCUCCUAAGGAGAUGACUGCGGGUUCGAGUCCCGUACGGAACG	0.756
GUUUCGUUGGCGUAAUGGUAACGCGUCUCACUCCUAAGGAGAAGACUGCGGGUUCGAGUCCCGUACCGAACG	0.731
GUUUCGUUGGCGUAAUGGUAACGCGUCUCACUCCUAAGGAGAAGACUGCGGGUUCGAGUCCCGCACGGAACG	0.92
GUUUCGUUGGCGUAAUGGUAACGCGUCUCACUCCUAAGGAGAAGUCUGCGGGUUCGAGUCCCGUACGGAACG	0.77
GUUUCGUUGGCGUAAUGGUAACGCGUCUCUGUCCUAAGGAGAAGACUGCGGGUUCGAGUCCUGUACGGAACG	0.766
GUUUCGUUGGCGUAAUGGUAACGCGUCUCACUCCUAAGGAGAAGACUGCGGGUUCGAGUCCCGUGCCGAACG	≤ 0.5
GUUUCGUUGGCGUAAUGGUAACGCGUCUCUCUCCUAAGGAGAAGACUGCGGGUUCGAGUCCAGUACGGAACG	≤ 0.5
GUUUCGUUGGCGUAAUGGUAACGCGUCUCACUCCUAAGGAGAAGACUGCGGGUUCGAGUCCCGUACGGAUCG	0.799

Variant	yeast fitness
GUUUCGUUGGCGUAAUGGUAACGCGUCUCACUCCUAAGGAGAAGACUGCGGGUUCGAGUCCCGUACGGAGCG	0.769
GUUUCGUUGGCGUAAUGGUAACGCGUCUCACUCCUAAGGAGAAGACUGCGGGUUCGGGUCCCGUACGGAACG	0.806
GUUUCGUUGGCGUAAUGGUAACGCGUCUCACUCCUAAGGAGAAGACUGCGGGCUCGAGUCCCGUACGGAGCG	≤ 0.5
GUUUCGUUGGCGUAAUGGUAACGCGUCUUCCUCCUAAGGAGAAGACUGCGGGUUCGAGUCCUGCUCGGAACG	≤ 0.5
GUUUCGUUGGCGUAAUGGUAACGCGUCUCACUCCCAAGGAGAAGACUGCGGGUUCGAGUCCCGUACGGAACG	0.77
GUUUCGUUGGCGUAAUGGUAACGCGUCUCGCUCCUAAGGAGAAGAUUGCGGAUUCGAGUCCCGUCCGGAACG	≤ 0.5
GUUUCGUUGGCGUAAUGGUAACGCGUCUCACUCCUAAGGAGAAGAGUGUGGGUUCGAGUCCCGUACGGAACG	0.57
GUUUCGUUGGCGUAAUGGUAACGCGUCUCACUCCUAAGGAGAAGACUGCGGGUUCGAGUGCCGUACGGAACG	0.6
GUUUCGUUGGCGUAAUGGUAACGCGUCUCGCUCCUUAGGAGAAGACUGCGGGUUCGAGUCCCGUACGGAACG	0.563
GUUUCGUUGGCGUAAUGGUAACGCGUCUUCCUCCUAAGGAGAAGACUGCGGGUUCGAGUCCCGUACGGAACG	1
GUUUCGUUGGCGUAAUGGUAACGCGUCUCACUCCUAAGGAGAAGACUGCGGGUUGGAGUCCCGUACGGAACG	0.549
GUUUCGUUGGCGUAAUGGUAACGCGUCUCGCUCCUUAGGAGAAGACUGCGGGUUCGAGUCCCGUACGGACCG	≤ 0.5
GUUUCGUUGGCGUAAUGGUAACGCGUCUCUCUCCUAAAGAGAAGACUGCGGGUUCGAGUCCCGUACGCAACG	≤ 0.5
GUUUCGUUGGCGUAAUGGUAACGCGUCUCGCUCCUAAGGAGAAGACUGCGGGUUCGAGUCCCGUACGGAACG	0.801
GUUUCGUUGGCGUAAUGGUAACGCGUCUCUCUCCUAAGGAGAAGACUGCGGGUUCGAGUCCCGUACGGAACG	0.931
GUUUCGUUGGCGUAAUGGUAACGCGUCUCGCUCCUAAGGAGAAGACUGCGCGUUCUAGUCCCGUGCGGAACG	≤ 0.5
GUUUCGUUGGCGUAAUGGUAACGCGUCUUCUUCCUAAGGAGAAGACUGCGGGUUCGAGCCCCGUACGGAACG	≤ 0.5
GUUUCGUUGGCGUAAUGGUAACGCGUCUCACUCCUAAGGAGUAGACUGCGGGUUCGAGUCCCGUACGGAACG	0.529
GUUUCGUUGGCGUAAUGGUAACGCGUCUCACUCCUAAGGAGCAGACUGCGGGUUCGAGUCCCGUACGGAACG	0.582
